Assay outcomes (PubChem)
UCH37 inh = inhibitors of human UCH37 deubiquitinase, primary screen, biochemical, Ub-AMC cleavage, fluorescence; purified proteasome/UCH37; inhibition, % (concentration not given with the values); actives 0.33% (n = 330,000);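 active = mean inhibition over replicate wells above about 20%, limit read from the data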
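Reagent: Ub-AMC substrate; assay system: Proteasome-associated human UCH37 deubiquitinase; controls: no-proteasome and no-compound wells; read-out: % inhibition of Ub-AMC cleavage fluorescence; timing: 30 min preincubation with enzyme, 25 min cleavage at room temperature; signal: AMC fluorescence from Ub-AMC cleavage, excitation 355 nm, emission 460 nm; buffer or medium: Tris-HCl pH 7.4 plus ovalbumin, ATP-MgCl2, DTT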
PolyA inh = polyadenylation inhibitors in yeast reporter cells, primary screen, luminescence, S. cerevisiae; S. cerevisiae SKY197-pL101 polyadenylation reporter, beta-gal luminescence; efflux-impaired pdr1/pdr3 knockout yeast; score 100 = 6 SD above DMSO; activity score, % at 12 µM; AID 1875, 2009; actives 0.02% (n = 300,000);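 active = lowest replicate activity score at least 50, where 100 means six control SD above control mean; inconclusive = lowest score under 50 but half or more replicates reach 50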;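 also: yeast exposed to compound for 9 h at 30 °C; higher score means more reporter readthrough which indicates perturbed polyadenylation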
APOBEC3A inh = APOBEC3A ssDNA deaminase inhibitors, primary screen, selectivity assay for APOBEC3G inhibitor project, biochemical, FAM/TAMRA oligo cleavage fluorescence; inhibition, % at 20 µM; recombinant A3A, FAM/TAMRA ssDNA deamination fluorescence; DNA dC->dU-editing enzyme APOBEC-3A (Homo sapiens), P31941; actives 0.41% (n = 330,000);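 active = at least 40% inhibition at 20 µM here, with at most 30% in a related deaminase screen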
AHR act = AHR activators, primary screen, cell-based, luminescence, luciferase reporter, human. activation, % at 5 µM. AHR-responsive luciferase reporter cells. actives 2.5% (n = 320,000); in the data active = activation above about 47%
Target sequence (P35869 whole entry, looked up): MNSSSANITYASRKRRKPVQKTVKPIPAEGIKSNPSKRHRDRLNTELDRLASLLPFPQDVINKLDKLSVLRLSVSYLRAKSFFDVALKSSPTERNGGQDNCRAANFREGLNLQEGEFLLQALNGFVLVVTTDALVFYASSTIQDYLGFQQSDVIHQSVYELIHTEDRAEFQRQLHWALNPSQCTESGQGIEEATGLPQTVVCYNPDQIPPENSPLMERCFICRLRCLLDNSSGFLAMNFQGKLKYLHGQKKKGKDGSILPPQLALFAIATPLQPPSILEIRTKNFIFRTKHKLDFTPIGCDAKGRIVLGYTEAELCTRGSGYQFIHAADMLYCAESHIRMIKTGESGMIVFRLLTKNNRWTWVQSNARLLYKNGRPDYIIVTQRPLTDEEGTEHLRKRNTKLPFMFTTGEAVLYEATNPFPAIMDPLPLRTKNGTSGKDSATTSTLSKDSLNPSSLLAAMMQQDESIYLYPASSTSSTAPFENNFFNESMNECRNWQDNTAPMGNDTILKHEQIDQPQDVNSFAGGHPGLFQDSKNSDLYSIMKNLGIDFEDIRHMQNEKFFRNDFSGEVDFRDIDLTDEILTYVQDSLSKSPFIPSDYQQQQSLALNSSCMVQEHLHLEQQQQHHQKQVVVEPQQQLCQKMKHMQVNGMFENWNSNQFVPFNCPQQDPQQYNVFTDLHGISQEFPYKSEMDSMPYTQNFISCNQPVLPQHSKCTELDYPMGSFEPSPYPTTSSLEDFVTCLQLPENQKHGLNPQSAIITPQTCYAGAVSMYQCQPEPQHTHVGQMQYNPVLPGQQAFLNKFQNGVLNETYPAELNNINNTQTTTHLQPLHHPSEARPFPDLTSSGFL
APOBEC3G inh = APOBEC3G DNA deaminase inhibitors, primary screen, biochemical, fluorescence, single-stranded DNA substrate, uHTS. recombinant A3G, ssDNA deamination FAM/TAMRA fluorescence. inhibition, % at 20 µM. actives 0.28% (n = 330,000). AID 493012, 2011;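 active = inhibition of at least 40% at 20 µM, with no more than 30% in the related APOBEC3A deaminase screen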
Arr AP2 block = inhibitors of beta-arrestin/AP2 binding, primary screen, biochemical, GPCR trafficking, flow cytometry. FITC-arrestin peptide / GST-AP2 beads; AP2 beta2 appendage carries R879A mutation. inhibition, % at 10 µM. actives 0.31% (n = 340,000). AID 504490, 2011;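 active = inhibition above a set limit, near 3 SD of compounds lacking own fluorescence, cut at about 54% in these data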
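test system = AP2 appendage R879A on GSH beads | buffer or medium = PBS plus Tween 20 (0.05%) and BSA (0.1%) | incubation = 12 min plus 1 h, RT | detection = bead flow cytometry, FITC channel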
Large screens that a line does not name were inactive. Most compounds without a hit are left out; they make up all but 3.4% or so of the library.

O=C(Nc1ccc(Br)c(C(F)(F)F)c1)c1ccccc1	AHR act 51
Cc1nn(-c2ccc(Cl)cc2)c(=O)c2c(C)noc12	AHR act 78.1
CCOc1ccc(Cc2n[nH]c(=S)n2N)cc1	none
CC1(C)CC(NC(=O)C23CCC(C)(C(=NO)C2)C3(C)C)CC(C)(C)N1 (configuration not stated)	none (no result: PolyA inh, APOBEC3A inh, AHR act, APOBEC3G inh, Arr AP2 block)
COc1cccc(C(=O)Nc2nc(-c3ccc4c(c3)OCO4)cs2)c1	AHR act 68.3
CCN(CC)c1ccc(C(=O)c2ccccc2C(=O)O)c(O)c1	UCH37 inh 20
COc1ccc(NC(=O)c2cc(Br)ccc2Cl)c(OC)c1	AHR act 107
CCCCC(C)=NNC(=O)C(=O)NCCc1ccccc1	none (no result: PolyA inh, APOBEC3A inh, AHR act, APOBEC3G inh, Arr AP2 block)
Cc1ccc(NC(=O)c2cccc(C(=O)Nc3ccc(C)cc3C(=O)O)c2)c(C(=O)O)c1	none
Cc1cc(C(=O)NN=Cc2ccco2)n[nH]1	none (no result: PolyA inh, APOBEC3A inh, AHR act, APOBEC3G inh, Arr AP2 block)
COc1cc(OC)c(C=NNC(=O)c2ccc(Cn3nc([N+](=O)[O-])cc3C)cc2)c(OC)c1	none (no result: PolyA inh, APOBEC3A inh, AHR act, APOBEC3G inh, Arr AP2 block)
CNc1ncnc2c1ncn2[C@@H]1O[C@H](CO)[C@@H](O)[C@H]1O	AHR act 60 (no result: PolyA inh)
Cn1c(=O)c2c(nc(CN3CCc4ccccc4C3)n2Cc2cccc(Cl)c2)n(C)c1=O	UCH37 inh 23
COc1cc(CO)cc(-c2cc(CO)cc(OC)c2OC)c1OC	UCH37 inh 26
Cc1c(C=NO)c2ccccn2c1C(=O)c1ccc(F)cc1	none (no result: PolyA inh, APOBEC3A inh, AHR act, APOBEC3G inh, Arr AP2 block)
Fc1ccc(C=Nc2c(-c3ccc(F)cc3)nc3n2CCS3)cc1	none (no result: PolyA inh, APOBEC3A inh, AHR act, APOBEC3G inh, Arr AP2 block)
c1ccc(C2=NOC(c3nnc(-c4ccccc4)o3)C2)cc1 (configuration not stated)	UCH37 inh 33
O=C(Nc1nccs1)c1ccc(-c2ccc(F)c(Cl)c2)o1	AHR act 71.9
COc1ccc(C(=O)NCC(=O)OCC(=O)c2ccc(Cl)cc2)cc1OC	none
COc1cccc(NC(=O)Nc2cccc(C)n2)c1	none
N#Cc1c(-c2ccc(F)cc2)cc(-c2cccnc2)nc1N	AHR act 55 (no result: UCH37 inh)
CCOc1ccc(C=NNC(=O)CC(=O)NCCc2ccccc2)cc1	none (no result: PolyA inh, APOBEC3A inh, AHR act, APOBEC3G inh, Arr AP2 block)
N#C/C(=C/c1ccc(-c2ccc([N+](=O)[O-])cc2)o1)C(=O)Nc1nc(-c2cccs2)cs1	none (no result: PolyA inh, APOBEC3A inh, AHR act, APOBEC3G inh)
O=C(N/N=C\c1c(O)ccc2ccccc12)c1cncc(Br)c1	AHR act 67.5 (no result: UCH37 inh)
CC(=NNC(=O)c1cc(O)ccc1O)c1cccc(NC(=O)c2cccc(Cl)c2)c1	none (no result: PolyA inh, APOBEC3A inh, AHR act, APOBEC3G inh, Arr AP2 block)
Cc1cc(C)n(-c2nc3ccccc3c(=O)n2OCc2ccc(Cl)cc2)n1	AHR act 49
O=C(O)CSCC(=O)N1N=C2/C(=C/c3ccccc3)CCCC2C1c1ccccc1 (configuration not stated)	AHR act 49
Cc1nn(-c2ccccn2)c2c1-c1nc(N)ncc1CC2	AHR act 63
S=C(N/N=C/c1ccccc1Cl)Nc1ccccc1	AHR act 62.3 (no result: UCH37 inh)
Cc1cc(C=NNC(=O)c2c(Br)cnn2C)c(C)n1-c1cccc(Br)c1	none (no result: PolyA inh, APOBEC3A inh, AHR act, APOBEC3G inh, Arr AP2 block)
CCN(CC)c1ccc(/C=C2\C(=N)N3N=C(CC(=O)N4CCOCC4)SC3=NC2=O)cc1	UCH37 inh 21
COc1ccccc1/C=C/C(=O)NCC(=O)NN=Cc1ccc(C(=O)O)cc1	none (no result: PolyA inh, APOBEC3A inh, AHR act, APOBEC3G inh, Arr AP2 block)
C(=NNc1nn2cnnc2c2ccccc12)c1ccco1	none (no result: PolyA inh, APOBEC3A inh, AHR act, APOBEC3G inh, Arr AP2 block)
O=C(Nc1nccs1)c1ccc(Br)o1	AHR act 57.5
CCOC(=O)Nc1nnc(/C=C/c2ccc(OC)cc2)s1	AHR act 74.3
Cc1cccc(NC(=S)/N=C(\N)Nc2nc(C)c3ccccc3n2)c1	AHR act 69
COc1ccc(C=NS(=O)(=O)CCc2ccccc2)c(OC)c1	none (no result: PolyA inh, APOBEC3A inh, AHR act, APOBEC3G inh, Arr AP2 block)
COc1ccc(OC)c(C=Nc2ccccc2-c2nc3ccccc3[nH]2)c1	AHR act 87
CCCc1c(C(=O)Nc2ccc(C(F)(F)F)cc2)cnn1-c1ccccc1	AHR act 110
CC(=O)C1=C(C)NC(SCC(=O)c2ccc(F)cc2)=C(C#N)C1c1ccco1 (configuration not stated)	AHR act 64.1
CCOC(=O)c1ccc2c(c1)sc(=NC(=O)c1ccco1)n2CCOC	none
O=C(NCCCn1ccnc1)c1ccc(-c2ccccc2)cc1	none
O=C(Nc1ccccc1C(=O)Nc1ccccc1)c1ccco1	AHR act 76
O=C(COc1ccc(C=NNS(=O)(=O)c2ccccc2)cc1)NCCc1ccccc1	none (no result: PolyA inh, APOBEC3A inh, AHR act, APOBEC3G inh, Arr AP2 block)
O=[N+]([O-])c1cc(-c2cnc3ccccc3n2)ccc1Oc1ccc(Cl)cc1	AHR act 49.8
CC1=C(C(N)=O)C(c2cccs2)n2nc(-c3cccc(Cl)c3)nc2N1 (configuration not stated)	AHR act 66.9
COCCn1c(SCC(=O)Nc2ccc(C(C)=O)cc2)nc2c([nH]c3ccccc32)c1=O	none (no result: UCH37 inh)
O=C(NCCc1c[nH]c2ccccc12)c1cncc(Br)c1	AHR act 49.3
COc1ccc(C2CC(c3cccs3)=NN2C(=O)CSc2nc3ccccc3s2)cc1 (configuration not stated)	none
Cc1ccc(C(c2sc3ncnn3c2O)N2CCCCC2)cc1 (configuration not stated)	none
Cc1cc(C)c2nc(/N=C(\N)NC(=O)Nc3ccccc3)nc(C)c2c1	AHR act 70.3 (no result: UCH37 inh)
O=C(N/N=C/c1c(O)ccc2ccccc12)c1cccnc1	AHR act 73.2 (no result: UCH37 inh)
CNC(=S)N/N=C/c1ccccc1Cl	AHR act 59.8 (no result: UCH37 inh)
CCCc1nnc(NC(=O)OCC)s1	AHR act 74.0
O=c1nc2c(O)cccn2c2c1c(=O)[nH]c1ccccc12	none (no result: APOBEC3A inh, AHR act, APOBEC3G inh)
CC(C)n1c(N=Cc2c[nH]c3ccccc23)nc2ccccc21	none (no result: PolyA inh, APOBEC3A inh, AHR act, APOBEC3G inh, Arr AP2 block)
COc1ccc2sc3ccccc3c(=O)c2c1	none
CC(CC1CC(C)(C)OC1=O)=NNC(N)=S (configuration not stated)	none (no result: PolyA inh, APOBEC3A inh, AHR act, APOBEC3G inh, Arr AP2 block)
CC(/C=C/c1ccccc1)=NNC(=O)c1cc([N+](=O)[O-])cc([N+](=O)[O-])c1	none (no result: PolyA inh, APOBEC3A inh, AHR act, APOBEC3G inh, Arr AP2 block)
FC(F)(F)c1ccc(-n2cnc3ccccc32)nc1	AHR act 64.5
Oc1ccccc1C=N[n+]1ccccc1	none (no result: PolyA inh, APOBEC3A inh, AHR act, APOBEC3G inh, Arr AP2 block)
c1ccc(OCc2nn3c(-c4n[nH]c5c4CCC5)nnc3s2)cc1	AHR act 67.7
CCOc1ccc(C=NNC(=O)C(OC)c2ccccc2)cc1 (configuration not stated)	none (no result: PolyA inh, APOBEC3A inh, AHR act, APOBEC3G inh, Arr AP2 block)
Cc1cc(C(=O)NCCCn2ccnc2)sc1-c1ccccc1	AHR act 70.3
